{
  "source": "ChEMBL document CHEMBL1153722",
  "about": "“Design, synthesis, and characterization of peptide-based rab geranylgeranyl transferase inhibitors” (J Med Chem, 2009)",
  "note": "Peptide text beside a SMILES is read from it. * marks the point of attachment. Hydrocinnamoyl = O=C(CCc1ccccc1)*; Undecanoyl = CCCCCCCCCCC(=O)*; Cbz = O=C(OCc1ccccc1)*",
  "data": [
    {"species": "Rattus norvegicus", "experiment": "Inhibition of rat recombinant Rab geranylgeranyltransferase at 100 uM in presence of canine Rab7 and rat REP1 NBD-FPP based continuous fluorimetric assay", "summary_of_the_method": "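Continuous fluorometric assay in 96/384-well format: 3 μM Rab7, 3 μM REP1, 9 μM NBD-FPP and 400 nM RabGGTase, with or without inhibitor. […] IC50 was calculated from three independent measurements.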", "units": {"inhibition": "%"}, "values": [
      {"smiles": "CCCCCCCCCCCCCC(=O)OC[C@H](NC(=O)[C@@H]1CCCN1C(=O)[C@H](CCC(N)=O)NC(=O)c1coc(-c2ccccc2)n1)C(=O)O", "inhibition": 36},
      {"smiles": "CCCCCCCCCCCC(=O)N[C@@H](Cc1ccc(O)cc1)C(=O)N[C@@H](Cc1c[nH]cn1)C(=O)N[C@@H](Cc1c[nH]cn1)C(=O)N(C)CCc1ccccn1", "inhibition": 54},
      {"smiles": "COC(=O)[C@H](CCC(N)=O)NC(=O)[C@H](Cc1ccccc1)NC(=O)CNC(=O)CCc1ccccc1", "note": "(Hydrocinnamoyl-Gly-Phe-Gln-OMe)", "inhibition": 92},
      {"smiles": "CC(C)[C@H](NC(=O)c1coc(-c2ccccc2)n1)C(=O)NCC(=O)N[C@@H](Cc1ccc(O)cc1)C(=O)Nc1ccc(F)cc1F", "inhibition": 102},
      {"smiles": "NC(=O)[C@H](Cc1ccc(O)cc1)NC(=O)CNC(=O)[C@H](Cc1c[nH]cn1)NC(=O)OCc1ccccc1", "note": "(Cbz-His-Gly-Tyr-NH2)", "inhibition": 89},
      {"smiles": "NC(=O)CC[C@H](NC(=O)[C@H](Cc1ccccc1)NC(=O)[C@H](CO)NC(=O)CCc1ccccc1)C(=O)Nc1ccc(F)cc1", "inhibition": 88},
      {"smiles": "CCCCCCCCCCC(=O)N[C@@H](Cc1ccc(O)cc1)C(=O)N[C@@H](Cc1cnc[nH]1)C(=O)N[C@@H](Cc1ccc(O)cc1)C(=O)O", "note": "(Undecanoyl-Tyr-His-Tyr-OH)", "inhibition": 90},
      {"smiles": "CCCCCCCCCCCOc1ccc(C(=O)N[C@@H](Cc2c[nH]cn2)C(=O)N[C@@H](Cc2ccc(O)cc2)C(=O)N[C@@H](Cc2ccccc2)C(=O)N(C)OC)cc1", "inhibition": 65},
      {"smiles": "CC#CCOC(=O)[C@H](Cc1ccccc1)NC(=O)[C@H](Cc1ccccc1)NC(=O)[C@H](CC(C)C)NC(=O)/C=C/c1ccccc1", "inhibition": 61},
      {"smiles": "CCCCCCCCCCCOc1ccc(C(=O)N[C@@H](Cc2ccc(O)cc2)C(=O)N[C@@H](Cc2ccc(O)cc2)C(=O)N[C@@H](Cc2ccc(O)cc2)C(=O)NC2CCCCC2)cc1", "inhibition": 91},
      {"smiles": "C[C@@H](NC(=O)CCc1ccccc1)C(=O)N[C@@H](Cc1ccccc1)C(=O)N[C@@H](CCC(N)=O)C(=O)NC1CCCCC1", "inhibition": 44},
      {"smiles": "CC(C)C[C@H](NC(=O)[C@H](CO)NC(=O)[C@H](Cc1ccccc1)NC(=O)CCc1ccccc1)C(=O)O", "inhibition": 80},
      {"smiles": "NC(=O)CC[C@H](NC(=O)[C@H](Cc1ccccc1)NC(=O)[C@H](CO)NC(=O)CCc1ccccc1)C(=O)NC1CCCCC1", "inhibition": 99},
      {"smiles": "O=C(CNC(=O)[C@@H]1CCCN1C(=O)c1coc(-c2ccccc2)n1)N[C@@H](Cc1ccc(O)cc1)C(=O)Nc1ccc(F)cc1F", "inhibition": 89},
      {"smiles": "CC(C)[C@H](NC(=O)c1coc(-c2ccccc2)n1)C(=O)NCC(=O)N[C@@H](Cc1c[nH]cn1)C(=O)Nc1ccc(F)cc1F", "inhibition": 55},
      {"smiles": "CC(C)C[C@H](NC(=O)[C@H](CO)NC(=O)[C@H](Cc1ccccc1)NC(=O)/C=C/c1ccc(F)cc1)C(=O)O", "inhibition": 71},
      {"smiles": "CCCCCCCCCCC(=O)N[C@@H](Cc1ccc(O)cc1)C(=O)N[C@@H](Cc1c[nH]cn1)C(=O)N[C@@H](Cc1c[nH]cn1)C(=O)Nc1ccccc1N", "inhibition": 87},
      {"smiles": "CON(C)C(=O)[C@H](Cc1ccc(O)cc1)NC(=O)CNC(=O)[C@H](Cc1ccc(O)cc1)NC(=O)c1ccc(F)cc1", "inhibition": 84},
      {"smiles": "CC(C)CCNC(=O)[C@H](Cc1ccccc1)NC(=O)CNC(=O)[C@@H]1CCCN1C(=O)/C=C/c1ccccc1", "inhibition": 80},
      {"smiles": "CCCCCCCCCCCCCCCC(=O)N[C@@H](Cc1ccc(O)cc1)C(=O)N[C@@H](Cc1ccc(O)cc1)C(=O)N[C@@H](Cc1ccc(O)cc1)C(=O)Nc1ccc(F)cc1F", "inhibition": 82},
      {"smiles": "C[C@@H](O)[C@H](NC(=O)/C=C/c1ccccc1)C(=O)N[C@@H](Cc1ccccc1)C(=O)N[C@@H](CCC(N)=O)C(=O)NC1CCCCC1", "inhibition": 75},
      {"smiles": "COC(=O)CNC(=O)[C@H](CO)NC(=O)[C@H](Cc1ccccc1)NC(=O)C1COC(c2ccccc2)=N1", "note": "(some centres undefined)", "inhibition": 114},
      {"smiles": "CCCCCCCCCCOc1ccc(C(=O)N[C@@H](Cc2c[nH]cn2)C(=O)N[C@@H](Cc2c[nH]cn2)C(=O)N[C@@H](CO)C(=O)O)cc1", "inhibition": 74},
      {"smiles": "CC(C)C[C@H](NC(=O)[C@H](COC(C)(C)C)NC(=O)[C@H](Cc1ccccc1)NC(=O)c1ccc(-c2ccccc2)cc1)C(=O)OCCCl", "inhibition": 87}
    ]}
  ]
}
